Results published in ChEMBL document CHEMBL2331228, “Synthesis and insight into the structure-activity relationships of chalcones as antimalarial agents” (J Med Chem, 2013).
Values after ≈ are worked out from the molar mass of the structure shown. Active and inactive are the calls of the source. No cut-off for these calls is given here.

Tests used:
Plasmodium falciparum [1] = test: Antimalarial activity against schizont stage of chloroquine-sensitive Plasmodium falciparum 3D7 assessed as reduction in parasitemia at 10 ug/ml after more than 40 hrs by Giemsa staining-based light microscopy; assay type: functional; parameters: scale not given: the % may be the effect or the level left
Outline: (§1)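 Ring stages (5% D-sorbitol synchronized) of 3D7 were grown in RPMI with 10% FBS, gentamycin and Fungizone at 37 °C under CO2. They were exposed in duplicate to compound (DMSO stock, 5 mg/mL) at 2, 10 and 50 μg/mL, with 3% cell suspension and 1% parasitized cells, for >40 h. Giemsa-stained thin smears were counted for schizonts. MIC is the lowest concentration giving 100% inhibition of schizont maturation.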

Plasmodium falciparum [2] = test: Antimalarial activity against schizont stage of chloroquine-sensitive Plasmodium falciparum 3D7 after more than 40 hrs by Giemsa staining-based light microscopic analysis; assay type: functional; conditions: 3D7, 40 h; outline: as §1
[3] = Tmax in Sprague-Dawley rat at 50 mg/kg, po by LC-MS/MS analysis; assay type: ADME, organism-based; parameters: dose 50 mg/kg, route oral; conditions: in vivo
Outline: (§2)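 Male Sprague-Dawley rats (n = 5, 220−240 g), single oral dose 50 mg/kg. Plasma stored at −70 °C, processed by acetonitrile protein precipitation, and analysed by LC-MS/MS with QC samples among calibrators.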

[4] = Apparent oral clearance in Sprague-Dawley rat at 50 mg/kg by LC-MS/MS analysis; assay type: ADME, organism-based; parameters: dose 50 mg/kg, route oral; conditions: in vivo; outline: as §2
Plasmodium yoelii [5] = test: Antimalarial activity against chloroquine-resistant Plasmodium yoelii N-67 infected in Swiss mouse assessed as reduction in parasitemia at 50 mg/kg/day, po administered for 3 days measured on day 4 relative to control; assay type: functional; parameters: scale not given: the % may be the effect or the level left
Plasmodium yoelii [6] = test: Antimalarial activity against chloroquine-resistant Plasmodium yoelii N-67 infected in Swiss mouse assessed as mean survival time of host at 50 mg/kg/day, ip administered for 3 days (reference value: 9.20 +/- 0.44 days); assay type: functional; conditions: route intraperitoneal
[7] = Selectivity index, ratio of CC50 for african green monkey Vero C1008 cells to IC50 for Plasmodium falciparum 3D7; assay type: functional
Outline: (§3)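 SI = CC50 (Vero, 72 h MTT) / IC50. IC50 comes from a 72 h SYBR Green I fluorescence assay: seven 2-fold dilutions in duplicate, 2% cell suspension at 0.8% parasitemia, and Logit regression of the dose-response.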

[8] = Cmax in Sprague-Dawley rat at 50 mg/kg, po by LC-MS/MS analysis; assay type: ADME, organism-based; parameters: dose 50 mg/kg, route oral; conditions: in vivo; outline: as §2
[9] = Mean residence time in Sprague-Dawley rat at 50 mg/kg, po by LC-MS/MS analysis; assay type: ADME, organism-based; parameters: dose 50 mg/kg, route oral; conditions: in vivo; outline: as §2
[10] = Elimination half life in Sprague-Dawley rat at 50 mg/kg, po by LC-MS/MS analysis; assay type: ADME, organism-based; parameters: dose 50 mg/kg, route oral; conditions: in vivo, read-out: beta t1/2 (converted); outline: as §2
Plasmodium falciparum [11] = test: Activation of Plasmodium falciparum recombinant Falcipain-3 using Z-LR-AMC as substrate at high concentration after 30 mins by microplate reader analysis
Plasmodium falciparum [12] = test: Antimalarial activity against chloroquine-resistant Plasmodium falciparum K1 after 72 hrs by SYBR Green I-based fluorescence assay; assay type: functional, organism-based; conditions: K1, 72 h
Outline: (§4)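 Parasites cultured in RPMI with 10% FBS, gentamycin and Fungizone (pH 7.2) at 37 °C in CO2. Compounds from DMSO stock (5 mg/mL). Seven 2-fold serial dilutions, duplicate wells. Cells added at 2% hematocrit, 0.8% parasitemia; uninfected-cell wells kept as background. After 72 h, lysis buffer with SYBR Green I, 1 h at 37 °C, fluorescence read. IC50 by logit regression of dose-response.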

Plasmodium falciparum [13] = test: Inhibition of Plasmodium falciparum recombinant Falcipain-3 using Z-LR-AMC as substrate at low concentration after 30 mins by microplate reader analysis
Plasmodium yoelii [14] = test: Antimalarial activity against chloroquine-resistant Plasmodium yoelii N-67 infected in Swiss mouse assessed as mean survival time at 50 mg/kg/day, po administered for 3 days (reference value: 9.20 +/- 0.44 days); assay type: functional
[15] = AUC (0 to t) in Sprague-Dawley rat at 50 mg/kg, po by LC-MS/MS analysis; assay type: ADME, organism-based; parameters: dose 50 mg/kg, route oral; conditions: plasma; outline: as §2
Plasmodium falciparum [16] = test: Resistance ratio of IC5O for Plasmodium falciparum K1 to IC50 for Plasmodium falciparum 3D7; assay type: functional
Outline: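 Ratio of K1 IC50 to 3D7 IC50. Both come from the 72 h SYBR Green I fluorescence assay: seven 2-fold dilutions in duplicate, 0.8% parasitemia, IC50 by logit regression.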

Plasmodium falciparum [17] = test: Antimalarial activity against schizont stage of chloroquine-sensitive Plasmodium falciparum 3D7 after 72 hrs by SYBR Green I-based fluorescence assay; assay type: functional, organism-based; conditions: 3D7, 72 h; outline: as §4
[18] = Selectivity index, ratio of CC50 for african green monkey Vero C1008 cells to IC50 for Plasmodium falciparum K1; assay type: functional; outline: as §3
[19] = Cytotoxicity against african green monkey Vero C1008 cells after 72 hrs by MTT assay; assay type: cell-based; conditions: chlorocebus sabaeus
Outline: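 Vero (C1008) cells were incubated with dilutions of compound for 72 h and read by MTT. CC50 was obtained by nonlinear regression.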

[20] = Apparent oral volume of distribution in Sprague-Dawley rat at 50 mg/kg by LC-MS/MS analysis; assay type: ADME, organism-based; parameters: dose 50 mg/kg, route oral; conditions: in vivo; outline: as §2
[21] = Inhibition of Plasmodium falciparum recombinant Falcipain-2 using Z-LR-AMC as substrate after 30 mins by microplate reader analysis
Plasmodium yoelii [22] = test: Antimalarial activity against chloroquine-resistant Plasmodium yoelii N-67 infected in Swiss mouse assessed as reduction in parasitemia at 50 mg/kg/day, ip administered for 3 days measured on day 4 relative to control; assay type: functional; parameters: scale not given: the % may be the effect or the level left; conditions: route intraperitoneal
Plasmodium falciparum [23] = test: Antimalarial activity against Plasmodium falciparum; assay type: functional
Plasmodium falciparum [24] = test: Antimalarial activity against schizont stage of chloroquine-sensitive Plasmodium falciparum 3D7 assessed as reduction in parasitemia at 2 to 10 ug/ml after more than 40 hrs by Giemsa staining-based light microscopy; assay type: functional; parameters: scale not given: the % may be the effect or the level left; outline: as §1
Plasmodium yoelii [25] = test: Antimalarial activity against chloroquine-resistant Plasmodium yoelii N-67 infected in Swiss mouse assessed as reduction in parasitemia at 20 mg/kg/day, po administered for 3 days measured on day 4 relative to control; assay type: functional; parameters: scale not given: the % may be the effect or the level left
Plasmodium yoelii [26] = test: Antimalarial activity against chloroquine-resistant Plasmodium yoelii N-67 infected in Swiss mouse assessed as mean survival time at 20 mg/kg/day, po administered for 3 days (reference value: 9.20 +/- 0.44 days); assay type: functional
Plasmodium yoelii [27] = test: Antimalarial activity against chloroquine-resistant Plasmodium yoelii N-67 infected in Swiss mouse assessed as mean survival time at 3 mg/kg/day, im administered for 3 days (reference value: 9.20 +/- 0.44 days); assay type: functional; conditions: route intramuscular
Plasmodium yoelii [28] = test: Antimalarial activity against chloroquine-resistant Plasmodium yoelii N-67 infected in Swiss mouse assessed as reduction in parasitemia at 3 mg/kg/day, im administered for 3 days measured on day 4 relative to control; assay type: functional; parameters: scale not given: the % may be the effect or the level left; conditions: route intramuscular

Compound: CC1(C)CCc2cc(C(=O)/C=C/c3ccc([N+](=O)[O-])cc3)c(O)cc2O1
- Activity (Plasmodium falciparum [1]): <100%
- MIC (Plasmodium falciparum [2]): > 28.3 µM

Compound: CC(C)=CCCC1(C)C=Cc2c(ccc(C(=O)/C=C/c3cc(C=O)ccc3O)c2O)O1 (centres undefined)
- Tmax [3]: 3 h
- CL/F [4]: 2140 mL/min/kg
- Activity (Plasmodium yoelii [5]): 23%
- MST (Plasmodium yoelii [6]): 17.4 days
- Ratio CC50/IC50 [7]: 64
- Cmax [8]: 78.3 ng/mL
- MRT [9]: 3.89 h
- half-life [10]: 139 min
- Activity (Plasmodium falciparum [11]): Active
- IC50 (Plasmodium falciparum [12]): 935 nM
- inhibition (Plasmodium falciparum [13]): inactive
- MST (Plasmodium yoelii [14]): 9.2 days
- AUC(0-t) [15]: 389 ng·h/mL
- Ratio IC50 (Plasmodium falciparum [16]): 2.6
- IC50 (Plasmodium falciparum [17]): 347 nM
- Ratio CC50/IC50 [18]: 23.7
- CC50 at 72 h [19]: 22.2 µM
- Vd/F [20]: 433 L/kg
- MIC (Plasmodium falciparum [2]): 1.19 µM (≈ 0.498 µg/mL)
- IC50 [21]: 13.5 µM
- Activity (Plasmodium yoelii [22]): 98%

Compound: CC(C)=CCCC1(C)C=Cc2c(ccc(C(=O)/C=C/c3ccc(O)c(C=O)c3)c2O)O1 (centres undefined)
- MST (Plasmodium yoelii [6]): 12.33 days
- Ratio CC50/IC50 [7]: 79
- Activity (Plasmodium falciparum [11]): Active
- IC50 (Plasmodium falciparum [12]): 1090 nM
- inhibition (Plasmodium falciparum [13]): Active
- Ratio IC50 (Plasmodium falciparum [16]): 8.7
- IC50 (Plasmodium falciparum [17]): 125 nM
- Ratio CC50/IC50 [18]: 9
- CC50 at 72 h [19]: 9.9 µM
- MIC (Plasmodium falciparum [2]): 0.59 µM (≈ 0.247 µg/mL)
- IC50 [21]: 5.5 µM
- Activity (Plasmodium yoelii [22]): 89%

Compound: CC(C)=CCCC1(C)C=Cc2ccc(O)c(C(=O)/C=C/c3cc(C=O)ccc3O)c2O1 (centres undefined)
- MST (Plasmodium yoelii [6]): 18.4 days
- Ratio CC50/IC50 [7]: 1173
- Activity (Plasmodium falciparum [11]): Active
- IC50 (Plasmodium falciparum [12]): > 1200 nM
- inhibition (Plasmodium falciparum [13]): inactive
- IC50 (Plasmodium falciparum [17]): 87.5 nM
- CC50 at 72 h [19]: 103 µM
- MIC (Plasmodium falciparum [2]): 0.31 µM (≈ 0.13 µg/mL)
- IC50 [21]: 4.6 µM
- Activity (Plasmodium yoelii [22]): 87%

Compound: CC(C)=CCc1cc(C(=O)/C=C/c2ccc(O)cc2)c(O)c(CC=C(C)C)c1O [MEDICAGENIN]
- MIC (Plasmodium falciparum [23]): 5.1 µM (≈ 2 µg/mL)
- MIC (Plasmodium falciparum [2]): 5.1 µM (≈ 2 µg/mL)

Compound: CN(C)c1ccc(/C=C/C(=O)c2ccc3c(c2O)CCC(C)(C)O3)cc1
- Activity (Plasmodium falciparum [1]): <100%
- MIC (Plasmodium falciparum [2]): > 28.5 µM

Compound: CC(C)CCC[C@H](C)CCC[C@H](C)CCCC1(C)CCc2cc(C(=O)/C=C/c3cccnc3)c(O)cc2O1 (some centres undefined)
- Activity (Plasmodium falciparum [24]): <100%
- MIC (Plasmodium falciparum [2]): > 19.3 µM

Compound: CC1(C)CCc2cc(C(=O)/C=C/c3cccc([N+](=O)[O-])c3)c(O)cc2O1
- Activity (Plasmodium falciparum [1]): <100%
- MIC (Plasmodium falciparum [2]): > 28.2 µM

Compound: CC(C)=CCCC1(C)C=Cc2ccc(O)c(C(=O)/C=C/c3ccc(O)c(C=O)c3)c2O1 (centres undefined)
- MST (Plasmodium yoelii [6]): 16.75 days
- Ratio CC50/IC50 [7]: 334
- IC50 (Plasmodium falciparum [12]): 84.2 nM
- Ratio IC50 (Plasmodium falciparum [16]): 0.9
- IC50 (Plasmodium falciparum [17]): 94.7 nM
- Ratio CC50/IC50 [18]: 376
- CC50 at 72 h [19]: 31.7 µM
- MIC (Plasmodium falciparum [2]): 0.39 µM (≈ 0.163 µg/mL)
- Activity (Plasmodium yoelii [22]): 88%

Compound: CC1(C)CCc2cc(C(=O)/C=C/c3ccccn3)c(O)cc2O1
- Activity (Plasmodium falciparum [24]): <100%
- MIC (Plasmodium falciparum [2]): > 32.4 µM

Compound: CC(C)=CCC1=C/C(=C(O)\C=C\c2ccc(O)cc2)C(=O)C(CC=C(C)C)(CC=C(C)C)C1=O [MUNCHIWARIN]
- MIC (Plasmodium falciparum [23]): 4.34 µM (≈ 2 µg/mL)

Compound: CC(C)=CCCC1(C)C=Cc2c(O)c(C(=O)/C=C/c3cc(C=O)ccc3O)cc(CC=C(C)C)c2O1 (centres undefined)
- MST (Plasmodium yoelii [6]): 12.6 days
- Ratio CC50/IC50 [7]: 1210
- IC50 (Plasmodium falciparum [12]): 366 nM
- Ratio IC50 (Plasmodium falciparum [16]): 5
- IC50 (Plasmodium falciparum [17]): 73.2 nM
- Ratio CC50/IC50 [18]: 242
- CC50 at 72 h [19]: 88.6 µM
- MIC (Plasmodium falciparum [2]): 0.25 µM (≈ 0.122 µg/mL)
- Activity (Plasmodium yoelii [22]): 71%

Compound: CC1(C)CCc2cc(C(=O)/C=C/c3ccc(F)c(F)c3)c(O)cc2O1
- Activity (Plasmodium falciparum [1]): <100%
- MIC (Plasmodium falciparum [2]): > 29.1 µM

Compound: CCN(CC)CCCC(C)Nc1ccnc2cc(Cl)ccc12 (centres undefined) [CHLOROQUINE]
- Activity (Plasmodium yoelii [25]): 99%
- MST (Plasmodium yoelii [26]): >28 days

Compound: CCO[C@H]1O[C@@H]2O[C@@]3(C)CC[C@H]4[C@H](C)CC[C@@H]([C@H]1C)[C@@]24OO3 [ARTEMOTIL]
- Ratio CC50/IC50 [7]: 98720
- MST (Plasmodium yoelii [27]): >28 days
- Ratio IC50 (Plasmodium falciparum [16]): 0.79
- Activity (Plasmodium yoelii [28]): 100%
- IC50 (Plasmodium falciparum [17]): 1.37 nM
- Ratio CC50/IC50 [18]: 124857
- CC50 at 72 h [19]: 136 µM

Compound: CC(C)CCC[C@H](C)CCC[C@H](C)CCCC1(C)CCc2cc(C(=O)/C=C/c3ccccn3)c(O)cc2O1 (some centres undefined)
- Activity (Plasmodium falciparum [24]): <100%
- MIC (Plasmodium falciparum [2]): > 19.3 µM

Compound: CC1(C)CCc2cc(C(=O)/C=C/c3ccc(Cl)c(Cl)c3)c(O)cc2O1
- Activity (Plasmodium falciparum [1]): <100%
- MIC (Plasmodium falciparum [2]): > 26.6 µM
